Data set [1] deals with Trypanosoma brucei brucei. Nature of the data set: WHO-TDR: Human African Trypanosomiasis (HAT). In kind it is functional, organism-based. The note with it: Squib-427. The method in brief: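 Following previously published standard procedures, with reference drugs as positive controls, a whole-organism assay was run against bloodstream-form Trypanosoma brucei, Squib 427 strain. The compounds, 10,000 in all, came from a diverse Life Chemicals library filtered for drug-likeness and reactive groups. Reported values are IC50 for antiparasitic potency.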

The test system of data set [2] is Brugia malayi. The experiment in a line: WHO-TDR: Lymphatic Filariasis. Type of data set: functional. The arrangement: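 tested at 10 µM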. The method in brief:
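The screening set was a 10,000-compound diverse library from Life Chemicals, filtered for drug-likeness and for reactive groups. It was run against Brugia malayi microfilariae as whole organisms, using previously published standard procedures. Reference drugs acted as positive controls, and activity is reported both as percent inhibition and as IC50.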

Data set [3] has as its system Trypanosoma cruzi. Nature of the data set: WHO-TDR: Chagas disease. In kind it is functional, organism-based, Homo sapiens. Particulars: MRC5. The procedure, abridged: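 Intracellular amastigotes of the Trypanosoma cruzi Tulahuen CL2 beta-galactosidase strain, grown in MRC-5SV2 human lung fibroblast host cells, were tested in a whole-organism screen. The compounds came from a 10,000-member diverse Life Chemicals library that had been filtered for drug-likeness and reactive groups. Previously published standard procedures were followed, with a reference drug as positive control, and potency is reported as IC50.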

Data set [4] relates to Leishmania infantum. Nature of the data set: WHO-TDR: Leishmaniasis. Particulars: Macrophage. Type of data set: functional, organism-based, Mus musculus. The procedure, abridged:
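IC50 values describe antiparasitic potency in this whole-organism screen. Leishmania infantum MHOM/MA(BE)/67 amastigotes were tested inside murine peritoneal macrophages against a 10,000-compound diverse Life Chemicals library. A reference drug served as positive control.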

The test system of data set [5] is Onchocerca ochengi. Nature of the data set: WHO-TDR: Onchocerciasis. The arrangement: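 at 12.5 µM on microfilariae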. In kind it is functional. The method in brief:
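Percent inhibition and IC50 describe activity against microfilariae of Onchocerca ochengi or Onchocerca lienalis, used as animal-pathogen substitutes for the human parasite. The compounds tested made up a 10,000-member diverse library from Life Chemicals.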

Data set [6] can be described thus: WHO-TDR: Cytotoxicity. Particulars: human, MRC5 cells. In kind it is toxicity, cell-based.
The test system of data set [7] is Schistosoma mansoni. Nature of the data set: WHO-TDR: Schistosomiasis. In kind it is functional. Also noted: concentration or dose not given beside the values. The method in brief: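 Percent inhibition and IC50 describe activity against whole Schistosoma mansoni worms of the Puerto Rican strain, tested as larvae and/or adults. The compounds screened were a diverse set of 10,000 from Life Chemicals, filtered for drug-likeness and reactive groups. Testing followed previously published standard procedures, with a reference drug as positive control.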

Data set [8] deals with Plasmodium falciparum K1. The experiment in a line: WHO-TDR: Malaria. Type of data set: functional, organism-based, Homo sapiens. Particulars: Erythrocyte. The method in brief: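 Life Chemicals supplied the diverse library of 10,000 compounds, which had been filtered for drug-likeness and reactive groups. Each was screened against the K1 strain of Plasmodium falciparum at its intra-erythrocytic stage in human red blood cells, using previously published standard procedures and a reference drug as positive control. The table reports IC50 for antiplasmodial potency.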

Converted amounts (≈) assume the structure as drawn.

We go through 19 compounds from ChEMBL document CHEMBL2093137, “WHO-TDR NTD Screening”.

Regarding `Cc1ccc(C)c2sc(N(CCCn3ccnc3)C(=O)COc3ccccc3)nc12`, the IC50 came out at 4.44 µg/mL (≈ 10.6 µM) in data set [1]; 1.14 µg/mL (≈ 2.71 µM) in data set [3]; 9.34 µg/mL (≈ 22.2 µM) in data set [4]; 5.31 µg/mL (≈ 12.6 µM) in data set [6]; 2.34 µg/mL (≈ 5.56 µM) in data set [8]. For the same compound, the “% Inhibition” value in data set [2] is given as 0%; in data set [5] it was 100%; in data set [7], 0%.
Regarding `O=S(=O)(NCCNc1ccc(Nc2ccncc2)nn1)c1cc(Cl)ccc1Cl`, the IC50 in data set [1] was greater than 13.2 µg/mL; in data set [3], greater than 13.2 µg/mL; in data set [4], greater than 13.2 µg/mL; in data set [6], greater than 13.2 µg/mL; in data set [8], 9.79 µg/mL (≈ 22.3 µM). Moreover, the “% Inhibition” value in data set [2] turned out to be 0%; in data set [5], 100%; in data set [7], 0%.
As for `O=c1ccc(-c2ccc(F)cc2)nn1CCCNS(=O)(=O)/C=C/c1ccccc1`, the IC50 was 5.43 µg/mL (≈ 13.1 µM) in data set [1]; greater than 12.4 µg/mL in data set [3]; greater than 12.4 µg/mL in data set [4]; 6.58 µg/mL (≈ 15.9 µM) in data set [6]; 6.97 µg/mL (≈ 16.9 µM) in data set [8]. Moreover, the “% Inhibition” value in data set [2] is on record as 0%; in data set [5], 100%; in data set [7] it was 0%.
Turning to `O=C(CSc1ccc(NC(=O)c2ccco2)nn1)Nc1ccccc1C(F)(F)F`, the IC50 in data set [1], in data set [3], in data set [4], in data set [6] and in data set [8] was greater than 12.7 µg/mL in each case. In addition, the figures for the “% Inhibition” value in data set [2], in data set [5] and in data set [7] were 0%, 100% and 0%, respectively.
Take `O=C(CCCn1nc(-c2ccccc2)ccc1=O)N1CCN(c2ccccc2F)CC1`: the IC50 in data set [1] is 4.04 µg/mL (≈ 9.6 µM); in data set [3] it was 3.81 µg/mL (≈ 9.07 µM); in data set [4], greater than 12.6 µg/mL; in data set [6], greater than 12.6 µg/mL; in data set [8], greater than 12.6 µg/mL. In addition, the “% Inhibition” value in data set [2] is 0%; in data set [5], 100%; in data set [7], 25%.
As to `CS(=O)(=O)c1ccccc1C(=O)Nc1nc(-c2cc3ccccc3o2)cs1`, the IC50 was 4.02 µg/mL (≈ 10.1 µM) in data set [1]; 4.3 µg/mL (≈ 10.8 µM) in data set [3]; greater than 12 µg/mL in data set [4]; 5.25 µg/mL (≈ 13.2 µM) in data set [6]; greater than 12 µg/mL in data set [8]. For the same compound, the “% Inhibition” value came to 0% in data set [2], 100% in data set [5] and 0% in data set [7].
As to `Cc1cccc(Nc2ccc(NCCNC(=O)Nc3ccc(F)cc3)nn2)n1`, the IC50 in data set [1] was greater than 11.4 µg/mL; in data set [3], greater than 11.4 µg/mL; in data set [4] it was greater than 11.4 µg/mL; in data set [6], greater than 11.4 µg/mL; in data set [8], 8.36 µg/mL (≈ 21.9 µM). The “% Inhibition” value in data set [2] is 0%; in data set [5], 100%; in data set [7], 0%.
Consider `CCC(=O)Nc1ccc(S(=O)(=O)NCCc2ccc(N3CCCC3)cc2)c(C)c1`, for which the half-inhibitory concentration (IC50) in data set [1] is 6.95 µg/mL (≈ 16.7 µM); in data set [3], 5.06 µg/mL (≈ 12.2 µM); in data set [4], greater than 12.5 µg/mL; in data set [6], greater than 12.5 µg/mL; in data set [8], greater than 12.5 µg/mL. The “% Inhibition” value in data set [2] was 0%; in data set [5], 100%; in data set [7], 0%.
Turning to `O=C(CSC1=Nc2cccnc2Nc2ccccc21)Nc1ccc(F)c(F)c1`, the IC50 in data set [1] was greater than 11.9 µg/mL; in data set [3], greater than 11.9 µg/mL; in data set [4] it was greater than 11.9 µg/mL; in data set [6], greater than 11.9 µg/mL; in data set [8], 4.83 µg/mL (≈ 12.2 µM). In addition, the “% Inhibition” value in data set [2] turned out to be 0%; in data set [5], 100%; in data set [7], 0%.
Turning to `O=C(C1CCCC1)N1CCN(c2ccc(-c3ccccn3)nn2)CC1`, the IC50 in data set [1] is 3.2 µg/mL (≈ 9.49 µM); in data set [3], 1.19 µg/mL (≈ 3.52 µM); in data set [4], 0.328 µg/mL (≈ 0.972 µM); in data set [6], 4.9 µg/mL (≈ 14.5 µM); in data set [8], 4.13 µg/mL (≈ 12.3 µM). Moreover, the “% Inhibition” value in data set [2] was 33.33%; in data set [5] it was 0%; in data set [7] it was 41.7%.
With `O=C(Cc1csc(NC(=O)c2ccc[nH]c2=O)n1)Nc1ccc(Cl)cc1`, the IC50 in data set [1] is greater than 11.7 µg/mL; in data set [3] it was greater than 11.7 µg/mL; in data set [4], 0.378 µg/mL (≈ 0.972 µM); in data set [6], greater than 11.7 µg/mL; in data set [8], greater than 11.7 µg/mL. Besides, the “% Inhibition” value turned out to be 20% in data set [2], 0% in data set [5] and 0% in data set [7].
As for `Cc1noc(C)c1CCc1nc(-c2ccc(Cl)cc2)no1`, the IC50 is greater than 9.11 µg/mL in data set [1]; 2.88 µg/mL (≈ 9.49 µM) in data set [3]; greater than 9.11 µg/mL in data set [4]; 3.27 µg/mL (≈ 10.8 µM) in data set [6]; 4.72 µg/mL (≈ 15.5 µM) in data set [8]. Further, the “% Inhibition” value is 0% in data set [2], 100% in data set [5] and 0% in data set [7].
Take `CSc1ccccc1NC(=O)c1ccc(Cl)s1`: the IC50 in data set [1], in data set [3], in data set [4], in data set [6] and in data set [8] was greater than 8.51 µg/mL throughout. For the same compound, the entries for the “% Inhibition” value in data set [2], in data set [5] and in data set [7] were 25%, 100% and 0%, respectively.
Take `CS(=O)(=O)c1ccc2nc(N(Cc3cccnc3)C(=O)c3cccc(Oc4ccccc4)c3)sc2c1`: the IC50 in data set [1] is greater than 15.5 µg/mL; in data set [3] it was 0.275 µg/mL (≈ 0.533 µM); in data set [4], greater than 15.5 µg/mL; in data set [6], greater than 15.5 µg/mL; in data set [8], 4.49 µg/mL (≈ 8.71 µM). In addition, the “% Inhibition” value in data set [2], in data set [5] and in data set [7] was 0% each time.
As to `COc1cccc(-c2cc(CC(=O)NCCC(C)C)no2)c1`, the IC50 in data set [1], in data set [3], in data set [4], in data set [6] and in data set [8] was greater than 9.07 µg/mL throughout. The entries for the “% Inhibition” value in data set [2], in data set [5] and in data set [7] were 0%, 100% and 0%, respectively.
Take `O=C(Nc1ccc(F)cc1)Nc1cccc(-c2ccc(N3CCCC3)nn2)c1`: the IC50 in data set [1], in data set [3], in data set [4], in data set [6] and in data set [8] was greater than 11.3 µg/mL throughout. The entries for the “% Inhibition” value in data set [2], in data set [5] and in data set [7] were 0%, 100% and 0%, respectively.
Consider `CC(C)CC(=O)N1CCN(c2ccc(-c3ccccn3)nn2)CC1`, for which the IC50 amounted to 3.09 µg/mL (≈ 9.49 µM) in data set [1]; 0.763 µg/mL (≈ 2.34 µM) in data set [3]; 3.09 µg/mL (≈ 9.49 µM) in data set [4]; 3.86 µg/mL (≈ 11.9 µM) in data set [6]; 1.13 µg/mL (≈ 3.46 µM) in data set [8]. For the same compound, the “% Inhibition” value turned out to be 33.33% in data set [2], 100% in data set [5] and 25% in data set [7].
For the compound `OCc1cnc(SCc2ccccc2)n1Cc1ccccc1`, the IC50 is greater than 9.31 µg/mL in data set [1]; greater than 9.31 µg/mL in data set [3]; greater than 9.31 µg/mL in data set [4]; greater than 9.31 µg/mL in data set [6]; 9.31 µg/mL (≈ 30 µM) in data set [8]. Moreover, the “% Inhibition” value in data set [2] was 25%; in data set [5] it was 100%; in data set [7] it was 0%.
Turning to `COc1ccc(-c2ccc(N3CCN(C(=O)c4c(F)cccc4F)CC3)nn2)cc1OC`, the IC50 in data set [1] was greater than 13.2 µg/mL; in data set [3], greater than 13.2 µg/mL; in data set [4], 0.428 µg/mL (≈ 0.972 µM); in data set [6], greater than 13.2 µg/mL; in data set [8] it was greater than 13.2 µg/mL. For the same compound, the “% Inhibition” value in data set [2] came out at 0%; in data set [5] it was 0%; in data set [7], 8.3%.

By IC50 is commonly meant the concentration that gives 50% inhibition. Broadly, the % Inhibition is the change of the read-out against control, counted positive when it falls.
